Reference: ChEMBL document CHEMBL1129626, “Cyclic HIV protease inhibitors: synthesis, conformational analysis, P2/P2' structure-activity relationship, and molecular recognition of cyclic ureas” (J Med Chem, 1996)

Assays:
[1] = Bioavailability as maximal plasma concentration in dogs; type: ADME, organism-based, Canis lupus familiaris; conditions: dog
How it was run: (§1)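 Dogs received an oral dose of 10 mg/kg. Cmax is the observed peak plasma concentration after the oral dose. Oral bioavailability is the dose-normalized ratio AUC(po)/AUC, with the plasma concentration–time area taken from zero to infinity.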

[2] = (§2) Bioavailability as maximal plasma concentration in rats; type: ADME, organism-based; conditions: rat
How it was run: (§3)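 Rats (n = 4/group) were given an oral dose of 10 mg/kg in a propylene glycol / poly(ethylene glycol) 400 / water formulation. Cmax is the observed peak plasma concentration after the oral dose. F% is AUC(po)/AUC, with AUC taken from time zero to infinity and normalized for dose.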

[3] = target: Human immunodeficiency virus type 1 protease (Human immunodeficiency virus 1, UniProt Q72874); assay: Inhibitory activity against HIV-1 protease
How it was run: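 HIV-1 protease Ki from cleavage of a fluorescent peptide substrate, products resolved by HPLC. Inhibitor was tested at four concentrations spanning 0.1–10 000 nM, the range chosen per inhibitor.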

[4] = Bioavailability in rat; type: ADME, organism-based; conditions: in vivo; how it was run: as §3
[5] = system: Human immunodeficiency virus 1; assay: Inhibition of viral infection in HIV-1 (RF)-infected MT-2 cells with an oligonucleotide-based sandwich hybridization assay.; type: functional, MT2
How it was run: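 Uninfected MT-2 cells were preincubated for 30 min with serial dilutions of compound, then infected with HIV-1 RF and cultured for 3 days at 37 °C, 5% CO2. Lysates were assayed for viral RNA by microtiter oligonucleotide sandwich hybridization.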

[6] = Bioavailability in dog; type: ADME, organism-based, Canis lupus familiaris; conditions: in vivo; how it was run: as §1
[7] = as §2; type: ADME, organism-based; conditions: rat; how it was run: as §3; remark: listed apart in the source
[8] = Human immunodeficiency virus 1, MT2

SMILES | Cmax [1] | Cmax [2] | Ki [3] | bioavailability [4] | IC90 [5, 8] | bioavailability [6] | Cmax [7] | IC90 [5]
O=C1N(Cc2cccc(O)c2)[C@H](Cc2ccccc2)[C@H](O)[C@@H](O)[C@@H](Cc2ccccc2)N1Cc1cccc(O)c1 | 2000 nM | 810 nM | 0.12 nM | 30% | 54 nM | 16% | – | –
C=CCN1C(=O)N(CC=C)[C@H](Cc2ccccc2)[C@H](O)[C@@H](O)[C@H]1Cc1ccccc1 | – | 2700 nM | 5.2 nM | 49% | 4700 nM | – | – | –
O=C1N(Cc2ccc(O)cc2)[C@H](Cc2ccccc2)[C@H](O)[C@@H](O)[C@@H](Cc2ccccc2)N1Cc1ccc(O)cc1 | – | 390 nM | 0.12 nM | 22% | 32 nM | – | – | –
O=C1N(Cc2cccc(O)c2)[C@H](Cc2ccccc2)[C@H](O)[C@@H](O)[C@@H](Cc2ccccc2)N1Cc1ccc2ccccc2c1 | 2700 nM | 960 nM | 0.33 nM | – | 145 nM | – | 960 nM | –
O=C1N(CC2CC2)[C@H](Cc2ccccc2)[C@H](O)[C@@H](O)[C@@H](Cc2ccccc2)N1CC1CC1 | 9200 nM | 4300 nM | – | 100% | 1800 nM | 48% | – | –
O=C1N(Cc2ccc(CO)cc2)[C@H](Cc2ccccc2)[C@H](O)[C@@H](O)[C@@H](Cc2ccccc2)N1Cc1ccc(CO)cc1 [DMP-323] | 2800 nM | 780 nM | – | 27% | – | 37% | – | 57 nM
